Reference: ChEMBL document CHEMBL2413010, “Design and synthesis of 2-phenyl-1,4-dioxa-spiro[4.5]deca-6,9-dien-8-ones as potential anticancer agents starting from cytotoxic spiromamakone A” (Eur J Med Chem, 2013)

tested on: HeLa; experiment: Ratio of spiromamakone A IC50 to compound IC50 for human HeLa cells assessed as cell survival after 48 hrs by WST-8 method; type: functional; conditions: not given

Compound | Ratio IC50
O=C1C=C[C@@]2(C=C1Cl)OC[C@@H](c1ccc(I)cc1)O2 (mixture of isomers) | 15

tested on: HeLa; experiment: Cytotoxicity against human HeLa cells assessed as cell survival after 48 hrs by WST-8 method; type: functional, cell-based; conditions: Homo sapiens, HeLa, 48 h
Summary of the method: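 HeLa cells grown in DMEM with 10% FBS, penicillin and streptomycin at 37 °C, 5% CO2. Cells seeded at 1.0 × 10³ per well and left overnight, then exposed for 48 h to compounds in DMSO at various concentrations, with DMSO as negative control. WST-8 added for 1 h at 37 °C; formazan read at 450 nm. IC50 taken as concentration giving 50% cell survival.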

Compound | IC50 [µM]
O=C1C=CC2(C=C1)OCC(c1ccc(I)cc1)O2 (racemic) | 1.1
CN(C)c1ccc(-c2ccc(C3COC4(C=CC(=O)C=C4)O3)cc2)cc1 (racemic) | 3.5
COC(=O)c1cc(-c2ccc(C3COC4(C=CC(=O)C=C4)O3)cc2)ccc1F (racemic) | 1.8
O=C1C=C[C@@]2(C=C1Cl)OC[C@@H](c1ccc(I)cc1)O2 (mixture of isomers) | 0.14
CC(=O)Nc1ccc(-c2ccc(C3COC4(C=CC(=O)C=C4)O3)cc2)cc1 (racemic) | 0.9
O=C1C=C[C@]2(C=C1Cl)OC[C@@H](c1ccc(I)cc1)O2 (relative stereo) | 2.4
O=C1C=CC2(C=C1)OCC(c1cccc(-c3cccc4ccccc34)c1)O2 (racemic) | 1.3
CS(=O)(=O)c1ccc(-c2cccc(C3COC4(C=CC(=O)C=C4)O3)c2)cc1 (racemic) | 0.79
O=C1C=CC2(C=C1)OCC(c1ccc(-c3ccncc3)cc1)O2 (racemic) | 4.5
COC(=O)c1ccc(-c2ccc(C3COC4(C=CC(=O)C=C4)O3)cc2)cc1 (racemic) | 2.6
O=C1C=C[C@@]2(C=C1Cl)OC[C@@H](c1ccc(-c3ccncc3)cc1)O2 (racemic) | 2.3
O=C1C=C[C@@]2(C=C1Cl)OC[C@@H](c1ccc(-c3cnc4ccccc4c3)cc1)O2 (racemic) | 2.7
O=C1C=CC2(C=C1)OCC(c1ccc(-c3ccoc3)cc1)O2 (racemic) | 2.5
O=C1C=CC(=O)C12C(O)C=CC21Oc2cccc3cccc(c23)O1 (configuration not stated) | 2.2
O=C1C=CC2(C=C1Cl)OCC(c1cccc(I)c1)O2 (racemic; form 2) | 1.6
O=C1C=CC2(C=C1)OCC(c1cccc(-c3cnc4ccccc4c3)c1)O2 (racemic) | 2.4
O=C1C=CC2(C=C1)OCC(c1ccc(-c3cccc(C(F)(F)F)c3)cc1)O2 (racemic) | 0.8
CC(=O)Nc1ccc(-c2cccc(C3COC4(C=CC(=O)C=C4)O3)c2)cc1 (racemic) | 0.88
O=C1C=CC2(C=C1)OCC(c1cccc(-c3ccsc3)c1)O2 (racemic) | 0.91
O=C1C=CC2(C=C1Cl)OCC(c1cccc(Br)c1)O2 (stereo in doubt) | 0.61
O=C1C=CC2(C=C1)OCC(c1cccc(-c3ccc(F)cc3)c1)O2 (racemic) | 0.67
O=C1C=CC2(C=C1)OCC(c1cccc(-c3cccc(Cl)c3)c1)O2 (racemic) | 1.8
O=C1C=CC2(C=C1)OCC(c1cccc(-c3cnccc3Cl)c1)O2 (racemic) | 1.7

Compound | IC50 [µM]
O=C1C=CC2(C=C1)OCC(c1cccc(-c3ccco3)c1)O2 (racemic) | 3.2
O=C1C=CC2(C=C1)OCC(c1ccc(Br)cc1)O2 (racemic) | 2.4
CCCOC(=O)c1cccc(-c2ccc(C3COC4(C=CC(=O)C=C4)O3)cc2)c1 (racemic) | 0.8
COC(=O)c1cccc(-c2ccc(C3COC4(C=CC(=O)C=C4)O3)cc2)c1 (racemic) | 1.5
O=C1C=CC2(C=C1)OCC(c1ccc(-c3cccc(Cl)c3)cc1)O2 (racemic) | 1.4
O=C1C=CC2(C=C1)OCC(c1ccc(-c3cccc(C(=O)O)c3)cc1)O2 (racemic) | 3.1
O=C1C=CC2(C=C1)OCC(c1cccc(-c3ccc(Cl)cc3)c1)O2 (racemic) | 0.85
O=C1C=CC2(C=C1)OCC(c1ccc(-c3cnccc3Cl)cc1)O2 (racemic) | 1.3
O=C1C=CC2(C=C1Cl)OCC(c1ccc(Cl)cc1)O2 (racemic; form 2) | 2.7
CCCOC(=O)c1ccc(-c2ccc(C3COC4(C=CC(=O)C=C4)O3)cc2)cc1 (racemic) | 0.82
O=C1C=CC2(C=C1)OCC(c1cccc(-c3cccc(F)c3)c1)O2 (racemic) | 1.6
O=C1C=C[C@@]2(C=C1Cl)OC[C@@H](c1ccc(-c3cncnc3)cc1)O2 (racemic) | 4.6
O=C1C=CC2(C=C1)OCC(c1ccc(-c3ccsc3)cc1)O2 (racemic) | 2.5
O=C1C=CC2(C=C1)OCC(c1ccc(-c3ccc(C(=O)O)cc3)cc1)O2 (racemic) | 1.7
O=C1C=CC2(C=C1)OCC(c1cccc(-c3ccccc3)c1)O2 (racemic) | 1.4
O=C1C=C[C@@]2(C=C1Cl)OC[C@@H](c1ccc(-c3cccnc3)cc1)O2 (racemic) | 9.4
CS(=O)(=O)c1ccc(-c2ccc(C3COC4(C=CC(=O)C=C4)O3)cc2)cc1 (racemic) | 1.7
O=C1C=CC2(C=C1)OCC(c1cccc(-c3ccc4ccccc4c3)c1)O2 (racemic) | 1.3
O=C1C=CC2(C=C1)OCC(c1ccc(-c3cccnc3)cc1)O2 (racemic) | 1.5
O=C1C=CC2(C=C1)OCC(c1ccc(-c3cnc4ccccc4c3)cc1)O2 (racemic) | 0.79
O=C1C=CC2(C=C1)OCC(c1cccc(I)c1)O2 (racemic) | 1.6
O=C1C=CC2(C=C1)OCC(c1ccc(-c3cncnc3)cc1)O2 (racemic) | 3.2
O=C1C=CC2(C=C1)OCC(c1ccc(-c3ccccc3OCc3ccccc3)cc1)O2 (racemic) | 0.96

same assay, conditions: hela

Compound | IC50 [µM]
O=C1C=CC2(C=C1Cl)OCC(c1ccc(Br)cc1)O2 (stereo in doubt) | 2.1
O=C1C=CC2(C=C1Cl)OCC(c1ccc(Br)cc1)O2 (mixture of isomers) | 4.5
O=C1C=CC2(C=C1Cl)OCC(c1cccc(Br)c1)O2 (racemic) | 0.64
O=C1C=CC2(C=C1Cl)OCC(c1cccc(I)c1)O2 (racemic; form 1) | 1.5
O=C1C=CC2(C=C1Cl)OCC(c1ccc(Cl)cc1)O2 (racemic; form 1) | 2.9
